From article PMC12263870 (Scientific Reports, 2025) come the findings set out here.

Assay [1] deals with BSA-glycation mediated methylglyoxal (MG). Kind of assay: Anti-glycation assay: BSA-glycation mediated methylglyoxal. The format is biochemical, bovine. The following applies: for BSA-glycation mediated MG % Inhibition at 500 µM: mean ± SD; for IC50: read-out: BSA-glycation inhibition category by IC50 criteria, category in words. Put shortly: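 Fluorescence anti-glycation assay. BSA (10 mg/mL) was in 0.1 M phosphate buffer pH 7.4 with 0.02% NaN3, and 14 mM methylglyoxal was in phosphate buffer. Test compound in DMSO was preincubated with buffer and methylglyoxal at 37°C for 2 h. BSA was then added and the mix incubated at 37°C for 1 day. Fluorescence (ex 370/em 450 nm) was read against a no-inhibitor blank. Aminoguanidine hydrochloride was the positive control. Triplicate, two independent experiments, mean ± SD.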

The target of assay [2] is T1, α-amylase (Sus scrofa, UniProt P00690).
T1 sequence (P00690 16-511): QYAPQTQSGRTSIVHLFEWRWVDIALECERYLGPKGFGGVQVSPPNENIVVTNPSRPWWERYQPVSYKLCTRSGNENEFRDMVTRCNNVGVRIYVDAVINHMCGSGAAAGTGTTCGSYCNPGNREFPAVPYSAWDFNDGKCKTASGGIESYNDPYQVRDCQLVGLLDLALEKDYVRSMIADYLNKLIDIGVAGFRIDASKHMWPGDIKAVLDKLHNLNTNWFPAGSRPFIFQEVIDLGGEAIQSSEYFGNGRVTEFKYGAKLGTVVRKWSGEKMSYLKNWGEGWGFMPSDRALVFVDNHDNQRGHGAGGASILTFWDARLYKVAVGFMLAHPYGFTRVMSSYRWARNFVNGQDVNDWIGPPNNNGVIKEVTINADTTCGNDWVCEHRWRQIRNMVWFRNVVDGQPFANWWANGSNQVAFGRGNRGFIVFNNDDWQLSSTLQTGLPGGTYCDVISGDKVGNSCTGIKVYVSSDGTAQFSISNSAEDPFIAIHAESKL
As to the kind of experiment: Inhibitory kinetic analysis. The format is biochemical, porcine. Put shortly: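 Porcine pancreatic α-amylase (type VI-B) in phosphate buffer pH 6.0 with 0.02% NaN3. Enzyme stock was 1 mg/mL and CNP-G3 stock 0.5 mM. Test compound and enzyme were preincubated at 37°C for 10 min, then CNP-G3 was added at varied concentrations for 30 min at 37°C, read at 405 nm. Three inhibitor concentrations were used. Inhibition type came from Lineweaver–Burk plots, Ki and Kis from secondary slope and intercept plots.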

As to `Cl.N=C(N)NN` [Aminoguanidine hydrochloride, reference compound], the “BSA-glycation mediated MG % Inhibition at 500 µM” value in assay [1] turned out to be 79.66%.
In the case of `O=c1cc(-c2ccc(O)cc2)oc2c(Br)c(O)c(Br)c(O)c12` [Compound F2a, 6,8-Dibromoapigenin], in assay [1], the IC50 – broadly, the concentration that gives 50% inhibition – was 10.1 to 100 µM.
For `O=c1cc(-c2ccc(O)c(O)c2)oc2cc(O)cc(O)c12` [Compound F3, Luteolin], in assay [1], the IC50 is 10.1 to 100 µM.
In the case of `O=c1cc(-c2ccc(O)c(O)c2)oc2c(Br)c(O)c(Br)c(O)c12` [Compound F3a, 6,8-Dibromoluteolin], in assay [2], the Ki (in general, a measure of affinity in units of concentration, obtained from inhibition or displacement) was found to be 0.18 µM. The “Inhibition type, α-amylase” value in assay [2] (Lineweaver-Burk plot, CNP-G3) was “mixed-type”. Besides, the IC50 in assay [1] lay in the range of 10.1 to 100 µM.
As for `O=c1c(O)c(-c2ccc(O)cc2O)oc2cc(O)cc(O)c12` [Compound F6, Morin], in assay [1], the IC50 lay in the range of 100 to 200 µM.
On the same count and under the same terms, the value for `O=c1c(O)c(-c2ccc(O)c(O)c2)oc2cc(O)cc(O)c12` [Compound F7, Quercetin] was 10.1 to 100 µM.
On to `O=C1C[C@@H](c2ccc(O)cc2)Oc2cc(O)cc(O)c21` [Compound F11, Naringenin], for which, in assay [1], the “BSA-glycation mediated MG % Inhibition at 500 µM” value was 56.89%.
Turning to `O=C1C[C@@H](c2ccc(O)cc2)Oc2c(Br)c(O)c(Br)c(O)c21` [Compound F11a, 6,8-Dibromonaringenin], in assay [1], the IC50 was in the range of 10.1 to 100 µM.
